Measured values gathered from unrelated publications.
Protocols differ between the studies behind these lines. In brackets after ≈: the same amount, converted by molar mass.

CCCCCCCCCOc1ccc2[nH]cc(CCN)c2c1
IC50 (CAL-27; cell growth or viability; 72 h): 4.11 µM

O=C(Oc1ccc(Cl)cc1)[c-]1cccc1.[Fe+2].c1cc[cH-]c1
IC50 (MCF-10A; cell growth or viability, MTT; 72 h): 500 µM

O=C(N/N=C1\C(=O)N(Cc2ccccc2)c2ccc(Cl)cc21)c1cc2ccccc2[nH]1
IC50 (MCF-10A; cell growth or viability; 72 h): 2 µM

CCCCCCC/C=C/C(=O)N1C(=O)/C(=C(\O)c2ccc(OCOCCOC)cc2)C(=O)C1CC(C)C (stereo not drawn)
MIC (Burkholderia cepacia; microbial growth; ATCC25416): > 200 µg/mL

C=C(CCC=C(C)C)[C@H]1CC[C@H]2[C@@H]3CCC4=CC(=O)CC[C@]4(C)[C@H]3CC[C@@]12C
IC50 (Leishmania mexicana; parasite growth; 48 h, promastigote): 30 µM

C/C(O)=C1\C(=O)C(CC(C)C)N(C(=O)CCCCCc2ccccc2)C1=O (stereo not drawn)
MIC (Burkholderia cepacia; microbial growth; ATCC25416): > 200 µg/mL

OCCOCCN1CCN(C(c2ccccc2)c2ccc(Cl)cc2)CC1 (stereo not drawn)
inhibition (human PBMC; cell migration; 10 µM): 7%

CCCCCCC/C=C/C(=O)N1C(=O)/C(=C(/C)O)C(=O)C1Cc1ccc(OC(C)(C)C)cc1 (stereo not drawn)
MIC (Burkholderia cepacia; microbial growth; ATCC25416): > 200 µg/mL

O=c1ccc2ccc3occc3c2o1
inhibition (tubulin polymerisation, inhibitor; 10 µM): 57.1%

NS(=O)(=O)c1cc(C(=O)O)c(NCc2ccco2)cc1Cl
inhibition (human PBMC; cell migration; 10 µM): 89%

CCCCCCC/C=C/C(=O)N1C(=O)/C(=C(\O)c2ccc(O)cc2)C(=O)C1CC(C)C (stereo not drawn)
MIC (Burkholderia cepacia; microbial growth; ATCC25416): 100 µg/mL (≈ 234 µM)

Cc1cc(C)c(-n2ccn(-c3c(C)cc(C)cc3C)c2=[Se])c(C)c1
IC50 (HCT-15; cell growth or viability, MTT; 72 h): 10.7 µM
